Assay results published in ChEMBL document CHEMBL1828628, “Discovery of a tetrahydroisoquinoline-based hydroxamic acid derivative (ZYJ-34c) as histone deacetylase inhibitor with potent oral antitumor activities” (J Med Chem, 2011).
Activity calls are given as the source filed them. The calls are words filed in the database; no cut-off is given here.

Columns and labels:
MDA-MB-231 [1] = test: Antitumor activity against human MDA-MB-231 cells xenografted in BALB/c nu mouse assessed as tumor growth inhibition administered as ip qd for 19 days; type: functional, organism-based
Outline: (§1)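 Female athymic BALB/c-nu mice, 5–6 weeks old, were inoculated subcutaneously in the right flank with RPMI1640/10% FBS-cultured tumor cells (5 × 10^6 for MDA-MB-231). At about 100 mm3 (~10 days), mice were randomized 6 per group and dosed orally or intraperitoneally for 19 days. Vehicle controls received PBS containing DMSO. TGI = (control − treated mean tumor weight)/control mean tumor weight, at end of treatment.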

H22 [2] = test: Antitumor activity against mouse H22 cells xenografted in Kunming mouse assessed as reduction of pulmonary metastatic nodes in lungs at 90 mg/kg, po qd for 14 days; type: functional, organism-based; set-up: dose 90 mg/kg
MDA-MB-231 [3] = test: Antitumor activity against human MDA-MB-231 cells xenografted in BALB/c nu mouse assessed as tumor growth inhibition at 90 mg/kg, ip qd for 19 days relative to control; type: functional; settings: route intraperitoneal
Mus musculus [4] = test: Toxicity in human HCT116 cells xenografted BALB/c nu mouse assessed as signs of organ toxicity at 90 mg/kg, po qd for 19 days; type: organism-based, HCT-116; set-up: dose 90 mg/kg, route oral; settings: in vivo, 456 h
MCF7 = test: Antiproliferative activity against human MCF7 cells after 48 hrs by MTT assay; type: functional, cell-based; settings: MCF7, 48 h
H22 [5] = test: Antitumor activity against mouse H22 cells xenografted in Kunming mouse assessed as reduction of pulmonary metastatic nodes in lungs at 60 mg/kg, po qd for 14 days; type: functional, organism-based; set-up: dose 60 mg/kg
Mus musculus [6] = test: Toxicity in human MDA-MB-231 cells xenografted BALB/c nu mouse assessed as signs of organ toxicity at 90 mg/kg, ip qd for 19 days; type: organism-based; set-up: dose 90 mg/kg, route intraperitoneal; settings: in vivo, 456 h
Mus musculus [7] = test: Toxicity in mouse H22 cells xenografted Kunming mouse assessed as change in body weight at 90 mg/kg, po qd for 19 days; type: organism-based; set-up: dose 90 mg/kg, route oral; settings: in vivo, 456 h
HCT-116 [8] = test: Antiproliferative activity against human HCT116 cells after 48 hrs by MTT assay; type: functional, cell-based; settings: HCT-116, 48 h
Outline: (§2)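 Cells kept in RPMI1640 with 10% FBS at 37 °C, 5% CO2. Cells were passaged into 96-well plates the day before dosing and left ≥4 h before compound addition. Exposure was 48 h, then 0.5% MTT for 4 h. Formazan was extracted with DMSO for 15 min and read at 570 nm. IC50 was derived from inhibition ratios; mean of three experiments.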

Mus musculus [9] = test: Toxicity in human MDA-MB-231 cells xenografted BALB/c nu mouse assessed as change in body weight at 90 mg/kg, ip qd for 19 days; type: organism-based; set-up: dose 90 mg/kg, route intraperitoneal; settings: in vivo, 456 h
Outline: (§3)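 Female BALB/c-nu mice, 5–6 weeks old, bearing subcutaneous right-flank xenografts. Mice were randomized 6 per group at about 100 mm3 tumor size. Dosing was oral or intraperitoneal for 19 days; controls received an equal volume of PBS containing DMSO. Body weight was monitored regularly during treatment, and tumors were measured by caliper every three days.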

Mus musculus [10] = test: Toxicity in human HCT116 cells xenografted BALB/c nu mouse assessed as change in body weight at 90 mg/kg, po qd for 19 days; type: organism-based, HCT-116; set-up: dose 90 mg/kg, route oral; settings: in vivo, 456 h; outline: as §3
Mus musculus [11] = test: Toxicity in mouse H22 cells xenografted Kunming mouse assessed as signs of organ toxicity at 60 mg/kg, po qd for 19 days; type: organism-based; set-up: dose 60 mg/kg, route oral; settings: in vivo, 456 h
Mus musculus [12] = test: Toxicity in mouse H22 cells xenografted Kunming mouse assessed as signs of organ toxicity at 90 mg/kg, po qd for 19 days; type: organism-based; set-up: dose 90 mg/kg, route oral; settings: in vivo, 456 h
Histone deacetylase 8 = molecular target: T1, Histone deacetylase 8 (Homo sapiens, UniProt Q9BY41); test: Inhibition of HDAC8 using Boc-Lys (acetyl)-AMC as substrate after 30 mins by fluorescence assay
T1 sequence (Q9BY41 whole entry): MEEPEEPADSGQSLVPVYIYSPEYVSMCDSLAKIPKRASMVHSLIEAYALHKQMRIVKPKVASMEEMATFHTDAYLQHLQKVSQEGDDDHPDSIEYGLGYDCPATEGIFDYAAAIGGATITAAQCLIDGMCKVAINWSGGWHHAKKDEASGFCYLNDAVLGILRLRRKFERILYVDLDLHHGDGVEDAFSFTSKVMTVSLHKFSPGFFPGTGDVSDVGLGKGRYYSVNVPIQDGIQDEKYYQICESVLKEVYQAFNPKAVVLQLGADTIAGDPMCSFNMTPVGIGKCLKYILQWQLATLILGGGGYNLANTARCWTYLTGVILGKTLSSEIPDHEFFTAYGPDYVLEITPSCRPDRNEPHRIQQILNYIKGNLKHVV
Outline: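 Enzyme (HeLa nuclear extract, HDAC6 or HDAC8) preincubated 5 min with a series of compound concentrations. Fluorogenic Boc-Lys(acetyl)-AMC substrate then added and incubated 37 °C for 30 min. Reaction stopped with developer containing trypsin and TSA, 20 min at 37 °C. Fluorescence read at ex 390/em 460 nm. Inhibition taken relative to control wells; IC50 from regression of concentration/inhibition data.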

[13] = molecular target: 72 kDa type IV collagenase (Homo sapiens) (UniProt P08253); test: Inhibition of MMP2
Sequence of 72 kDa type IV collagenase (Homo sapiens) (P08253 110-660 limits assumed): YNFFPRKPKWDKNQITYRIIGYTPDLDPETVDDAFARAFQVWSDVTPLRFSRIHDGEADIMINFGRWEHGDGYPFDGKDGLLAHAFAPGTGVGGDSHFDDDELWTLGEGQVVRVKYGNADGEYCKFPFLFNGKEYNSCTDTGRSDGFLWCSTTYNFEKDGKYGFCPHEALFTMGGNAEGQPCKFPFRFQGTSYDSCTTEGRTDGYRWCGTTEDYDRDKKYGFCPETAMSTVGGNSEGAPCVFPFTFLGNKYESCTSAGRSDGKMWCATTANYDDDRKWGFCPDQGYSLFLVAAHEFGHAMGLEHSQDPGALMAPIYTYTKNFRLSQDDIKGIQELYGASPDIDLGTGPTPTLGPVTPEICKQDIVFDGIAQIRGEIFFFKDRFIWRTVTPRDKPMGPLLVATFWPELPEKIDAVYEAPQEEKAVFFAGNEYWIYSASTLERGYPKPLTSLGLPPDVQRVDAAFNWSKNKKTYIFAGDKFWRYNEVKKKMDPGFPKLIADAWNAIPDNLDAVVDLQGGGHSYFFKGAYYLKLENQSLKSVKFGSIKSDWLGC

MDA-MB-231 [14] = test: Antitumor activity against human MDA-MB-231 cells xenografted in BALB/c nu mouse assessed as tumor growth inhibition at 90 mg/kg, po qd for 19 days relative to control; type: functional
MDA-MB-231 [15] = test: Antitumor activity against human MDA-MB-231 cells xenografted in BALB/c nu mouse assessed as tumor growth inhibition at 60 mg/kg, ip qd for 19 days relative to control; type: functional; settings: route intraperitoneal; outline: as §1
Mus musculus [16] = test: Toxicity in human MDA-MB-231 cells xenografted BALB/c nu mouse assessed as signs of organ toxicity at 60 mg/kg, ip qd for 19 days; type: organism-based; set-up: dose 60 mg/kg, route intraperitoneal; settings: in vivo, 456 h
[17] = Stability in artificial intestinal juice; type: physicochemical; settings: simulated gi fluid
HCT-116 [18] = test: Antitumor activity against human HCT116 cells xenografted in BALB/c nu mouse assessed as tumor growth inhibition at 60 mg/kg, po qd for 19 days relative to control; type: functional; outline: as §1
Mus musculus [19] = test: Toxicity in human MDA-MB-231 cells xenografted BALB/c nu mouse assessed as change in body weight at 60 mg/kg, ip qd for 19 days; type: organism-based; set-up: dose 60 mg/kg, route intraperitoneal; settings: in vivo, 456 h; outline: as §3
MDA-MB-231 [20] = test: Antiproliferative activity against human MDA-MB-231 cells after 48 hrs by MTT assay; type: functional, cell-based; settings: MDA-MB-231, 48 h; outline: as §2
Mus musculus [21] = test: Toxicity in human MDA-MB-231 cells xenografted BALB/c nu mouse assessed as signs of organ toxicity at 90 mg/kg, po qd for 19 days; type: organism-based; set-up: dose 90 mg/kg, route oral; settings: in vivo, 456 h
NB-4 = test: Antiproliferative activity against human NB4 cells after 48 hrs by MTT assay; type: functional, cell-based; settings: NB-4, 48 h; outline: as §2
K562 = test: Antiproliferative activity against human K562 cells after 48 hrs by MTT assay; type: functional, cell-based; settings: K562, 48 h; outline: as §2
[22] = Mus musculus, MDA-MB-231, ip, 456 h, read-out: TGI

With CC[C@H](C)[C@H](NC(=O)CC(C)(C)C)C(=O)N1Cc2cc(OCC(=O)NO)ccc2C[C@H]1C(=O)Nc1ccc(OC)cc1 the TGI (MDA-MB-231 [1]) was “Dose-dependent effect”, the Activity (H22 [2]) was “Active” and the inhibition in vivo at 90 mg/kg (MDA-MB-231 [3]; [22]) was 51%. The T/C (MDA-MB-231 [3]) was 37%, the Activity (Mus musculus [4]) was “Non-toxic” and the IC50 (MCF7) was 3200 nM. For the same molecule, the Activity (H22 [5]) was “Active”, the Activity (Mus musculus [6]) was “Non-toxic” and the Activity (Mus musculus [7]) was “Non-toxic”. The IC50 (HCT-116 [8]) was 770 nM, the Activity (Mus musculus [9]) was “Non-toxic” and the Activity (Mus musculus [10]) was “Non-toxic”. For the same molecule, the Activity (Mus musculus [11]) was “Non-toxic”, the Activity (Mus musculus [12]) was “Non-toxic” and the IC50 (Histone deacetylase 8) was 146 nM. The inhibition [13] was “inactive”, the T/C (MDA-MB-231 [14]) was 30% and the inhibition in vivo at 90 mg/kg (MDA-MB-231 [14]; Mus musculus, MDA-MB-231, 456 h, read-out: TGI) was 66%. The inhibition in vivo at 60 mg/kg (MDA-MB-231 [15]; [22]) was 45%, the T/C (MDA-MB-231 [15]) was 62% and the Activity (Mus musculus [16]) was “Non-toxic”. For the same molecule, the Stability [17] was “Stable”, the T/C (HCT-116 [18]) was 85% and the inhibition in vivo at 60 mg/kg (HCT-116 [18]; Mus musculus, HCT-116, 456 h, read-out: TGI) was 32%. The Activity (Mus musculus [19]) was “Non-toxic”, the IC50 (MDA-MB-231 [20]) was 580 nM and the Activity (Mus musculus [21]) was “Non-toxic”. For the same molecule, the IC50 (NB-4) was 2690 nM and the IC50 (K562) was 3470 nM.
